Assay outcomes as filed in PubChem.
Hits are enriched below; roughly 3.1% of the tested compounds scored in any of these assays.
SIRT5 inh: SIRT5 desuccinylase inhibitors, primary screen, biochemical, fluorescence imaging, single point, set 5; NAD-dependent protein deacylase sirtuin-5, mitochondrial (Homo sapiens), Q9NXA8; Purified SirT5, succinyl-peptide AMC, trypsin-coupled fluorescence; inhibition, % at 15 µM; 330,000 compounds, 1.1% hits; AID 652115, 2013; in the data active = inhibition above about 15%
rRNA inh HTS: reduced GFP signal of wild-type E. coli, primary screen, bacterial rRNA inhibitor project, GFP/RFP fluorescence, OD600, single point. E. coli WT GFP vs humanized-ribosome RFP mutants, 24 h; stronger effect = lower value; DMSO median 0, no signal -100. GFP signal change (wild-type ribosome), % (no concentration beside the values). 350,000 compounds, 1.6% hits. AID 720706, 2013;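 active = significant combined selectivity score with lowered wild-type GFP, culture density cut under 30%, mutant RFP and density less affected; inactive = any of these conditions unmet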
S100A4 MyoIIA: inhibitors of S100A4-myosin IIA peptide binding, primary screen, biochemical, fluorescence polarization, TAMRA-MyoIIA peptide. Protein S100-A4 (Homo sapiens), P26447. inhibition, % at 10.7 µM. 360,000 compounds, 0.14% hits. AID 652163, 2013;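 active = mean inhibition of at least 70% across replicates, with every replicate also reaching that level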
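Material: S100A4 monomer protein / Buffer or medium: 50 mM HEPES pH 7.2, 10 mM CaCl2, 100 mM KCl / Times: 5 min incubation before reading / Benchmarks: neutral control DMSO, positive control TFP / Reagent: labelled myosin peptide probe, 5 nM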
ERAP1 HTS inh: human ERAP1 aminopeptidase inhibitors, primary screen, biochemical, single point, plate reader. Endoplasmic reticulum aminopeptidase 1 (Homo sapiens), Q9NZ08. recombinant ERAP1, Leu-AMC fluorescence, 60 min. inhibition, % at 10.7 µM. 340,000 compounds, 0.15% hits;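 active = mean replicate inhibition of at least 30%, or all replicates individually reaching that 30% level; inactive = mean below 30% and not every replicate reaching it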
Target sequence (Q9NZ08 whole entry, looked up): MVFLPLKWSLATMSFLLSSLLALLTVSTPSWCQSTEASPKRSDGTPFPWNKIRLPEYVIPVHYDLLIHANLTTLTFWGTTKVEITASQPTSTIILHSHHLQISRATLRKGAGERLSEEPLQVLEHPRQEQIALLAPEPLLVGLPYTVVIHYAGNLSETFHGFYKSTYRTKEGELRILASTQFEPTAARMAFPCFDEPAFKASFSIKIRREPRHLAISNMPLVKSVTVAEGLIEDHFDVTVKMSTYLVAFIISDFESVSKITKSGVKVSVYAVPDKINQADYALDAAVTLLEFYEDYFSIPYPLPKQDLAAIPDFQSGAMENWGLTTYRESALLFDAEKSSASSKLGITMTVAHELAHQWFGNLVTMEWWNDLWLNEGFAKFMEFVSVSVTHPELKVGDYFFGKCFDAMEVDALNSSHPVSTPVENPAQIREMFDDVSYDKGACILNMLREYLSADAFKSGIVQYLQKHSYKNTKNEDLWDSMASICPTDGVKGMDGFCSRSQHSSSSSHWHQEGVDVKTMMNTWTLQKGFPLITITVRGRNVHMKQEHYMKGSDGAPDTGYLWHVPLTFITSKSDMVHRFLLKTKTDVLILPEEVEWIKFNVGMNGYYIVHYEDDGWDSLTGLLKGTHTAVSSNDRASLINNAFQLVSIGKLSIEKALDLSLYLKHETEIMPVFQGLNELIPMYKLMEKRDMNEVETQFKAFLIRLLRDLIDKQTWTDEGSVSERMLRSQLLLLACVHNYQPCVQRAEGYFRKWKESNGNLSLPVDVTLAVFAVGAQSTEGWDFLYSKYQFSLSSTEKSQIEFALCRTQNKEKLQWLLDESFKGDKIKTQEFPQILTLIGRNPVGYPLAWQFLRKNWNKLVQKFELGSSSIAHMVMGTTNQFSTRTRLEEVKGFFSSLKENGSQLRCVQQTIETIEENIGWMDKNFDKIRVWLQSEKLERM
F508del corr: F508del CFTR correction, initial screen, CFBE line, single point; CFBE cells, YFP halide quenching; stimulated with forskolin plus potentiator P3; % fluorescence drop versus neutral controls; activity (quench increase), % at 7.58 µM; 350,000 compounds, 0.36% hits; AID 720511, 2013;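 active = mean added fluorescence quench of at least 8% versus neutral control, with both replicates also reaching 8%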;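 note: cells transiently co-express mutant CFTR-F508del with the halide-sensitive YFP; corrector assay measuring rescue of mutant channel to the surface after 24 h compound exposure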
Hits are given with their value; 0 = inactive; - = no result given; + = active, no number.

SMILES	SIRT5 inh	rRNA inh HTS	S100A4 MyoIIA	ERAP1 HTS inh	F508del corr
CC=Cc1ccc2n(c1=O)C[C@@H]1[C@@H](CO)[C@H](C(=O)NCCC)[C@H]2N1C(=O)c1ccccc1F (mixture of isomers)	0	0	0	0	0
Nc1nccc(SCc2ccc(Cl)cc2Cl)n1	-	0	0	0	0
COc1ccc(C(=O)Nc2nc3ccccc3s2)cc1	0	0	0	0	0
CCCc1ccc(-c2ccc(/C=C/C(=O)O)cc2)nc1	0	-26.2	0	0	0
COc1ccccc1OCCNC(=O)c1ccc(S(=O)(=O)N(C)C)cc1	0	-18	0	0	0
C[C@@H](NC(=O)C[C@@H]1CC[C@@H](NS(=O)(=O)c2cccc(F)c2)[C@H](CO)O1)c1ccccc1	0	0	0	0	0
COc1cc(C)ccc1S(=O)(=O)N1CCN(C23CC4CC(CC(C4)C2)C3)CC1	0	-32	0	0	0
CC(=O)N1CCC(N(CCN2CCOCC2)C(=O)Nc2ccc(Cl)c(Cl)c2)CC1	0	-40	0	0	0
C[C@@H]1CN([C@@H](C)CO)C(=O)c2cc(NS(=O)(=O)c3ccc(F)cc3)ccc2O[C@@H](C)CCCCO[C@@H]1CN(C)C(=O)Nc1ccc(F)cc1	-	0	-	-	0
O=C(O)CSc1nnc(-c2ccc(Cl)cc2)n1-c1ccccc1	0	0	0	0	0
C[C@@H]1CN([C@H](C)CO)C(=O)c2cc(NC(=O)CCC(F)(F)F)ccc2O[C@H]1CN(C)C(=O)Nc1ccc2c(c1)OCO2	0	0	0	0	0
CCCC#Cc1ccc([C@H]2[C@@H](CO)N(C(C)=O)[C@H]2CNC(=O)C2CC2)cc1	0	0	0	0	0
CC(=O)c1ccc(Nc2ncnc3ccc(Br)cc23)cc1	-	0	0	0	0
Cc1ccc(S(=O)(=O)NCc2ccccc2)cc1C(=O)NCC1CCCO1 (stereo not given)	0	0	+	0	0
Clc1ccc(C2=NCCn3nc4ccccc4c32)cc1	0	0	0	0	0
O=S(=O)(c1ccccc1)N1CCN=C1SCc1cccc(Cl)c1	0	-23	0	0	-
COc1ccc(CCNS(=O)(=O)c2ccc3c(c2)NC(=O)C(C)S3)cc1OC (stereo not given)	0	0	0	0	0
COc1ccc(CCN2C(=O)CC(C(N)=O)SC2=Nc2ccccc2)cc1 (stereo not given)	0	-27	0	0	0
Cc1ccc(-c2nc3ccc(Cl)cn3c2Cc2ccccc2C(F)(F)F)cc1	0	0	0	0	0
Cc1noc(C)c1S(=O)(=O)N(C)C[C@@H]1Oc2ccc(NC(=O)Nc3ccc(C(F)(F)F)cc3)cc2CC(=O)N([C@@H](C)CO)C[C@H]1C	-	0	-	-	0
Cn1cnc(CCNC(=O)C[C@@H]2CC[C@H]3[C@@H](COC[C@@H](O)CN3C(=O)C3CC3)O2)c1	0	0	81	0	0
C[C@H]1CN([C@@H](C)CO)C(=O)c2cc(C3=CCCCC3)cnc2O[C@H]1CN(C)C(=O)C1CCOCC1	0	0	0	0	0
CCOc1cc(/C=N/N2CCN(Cc3ccccc3)CC2)ccc1O	0	0	0	0	0
COc1ccc(S(=O)(=O)Nc2ccc3c(c2)CC(=O)N([C@@H](C)CO)C[C@@H](C)[C@H](CN(C)S(=O)(=O)c2ccc(C)cc2)O3)cc1	19	0	0	0	0
COc1cccc(C2c3cc4c(cc3OC(NNC(N)=O)C2C)OCO4)c1O (stereo not given)	0	0	0	0	8.9
CCOc1ccc(NC(=O)CSc2ccc3nnc(-c4ccccn4)n3n2)cc1	17.9	0	0	0	0
CCOC(=O)C(C)Sc1nnc2n1C(C)(C)Cc1ccccc1-2 (stereo not given)	0	-22.1	0	0	-
